Experimental data reported in ChEMBL document CHEMBL2385045, “Discovery of novel 4-(2-fluorophenoxy)quinoline derivatives bearing 4-oxo-1,4-dihydrocinnoline-3-carboxamide moiety as c-Met kinase inhibitors” (Bioorg Med Chem, 2013).

Columns and labels:
MKN-45 = test: Cytotoxicity against c-Met-dependent human MKN45 cells assessed as growth inhibition after 72 hrs by MTT assay; details: MKN-45, 72 h
[1] = Cytotoxicity against c-Met-independent human H460 cells assessed as growth inhibition after 72 hrs by MTT assay; details: NCI-H460, 72 h
HT-29 = test: Cytotoxicity against c-Met-dependent human HT-29 cells assessed as growth inhibition after 72 hrs by MTT assay; details: HT-29, 72 h
A549 = test: Cytotoxicity against c-Met-dependent human A549 cells assessed as growth inhibition after 72 hrs by MTT assay; details: A549, 72 h
SMMC-7721 = test: Cytotoxicity against c-Met-dependent human SMMC7721 cells assessed as growth inhibition after 72 hrs by MTT assay; assay type: functional, cell-based; details: SMMC-7721, 72 h
Procedure, shortened: (§1)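 Cells grown in MEM with 10% FBS. About 4×10³ cells/well were seeded and incubated 24 h at 37 °C, 5% CO₂, then exposed to compound for 72 h. MTT was added (terminal 5 µg/mL) for 4 h at 37 °C, and formazan was dissolved in DMSO. IC50 is the mean of three determinations.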

[2] = Cytotoxicity against c-Met-dependent human U87MG cells assessed as growth inhibition after 72 hrs by MTT assay; assay type: functional, cell-based, U-87MG ATCC; details: U-87 MG; procedure, shortened: as §1
[3] = target: T1, Hepatocyte growth factor receptor (Homo sapiens, UniProt P08581); test: Inhibition of c-Met (unknown origin)
Procedure, shortened: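 HTRF kinase assay on plates precoated with 20 µg/mL poly(Glu,Tyr) 4:1. ATP (10 mM solution) in 50 mM HEPES pH 7.0 buffer with DTT, MgCl₂, MnCl₂ and 0.1% NaN₃. Compound in 1% DMSO; reaction started with purified kinase and run 30 min at 25 °C. Inhibition relative to enzyme and no-enzyme controls; IC50 from the inhibition curves.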

[4] = target: T1, Hepatocyte growth factor receptor; test: Inhibition of wild type GST-tagged c-Met kinase domain (1058 to 1365) (unknown origin) expressed in Sf9 cells by HTRF assay
[5] = target: Vascular endothelial growth factor receptor 2 (Homo sapiens, UniProt P35968); test: Inhibition of VEGFR-2 (unknown origin)

| Compound | IC50 (MKN-45) [nM] | IC50 [1] [nM] | IC50 (HT-29) [nM] | IC50 (A549) [nM] | IC50 (SMMC-7721) [nM] | IC50 [2] [nM] | IC50 [3] [nM] | IC50 [4] [nM] | IC50 [5] [nM] |
| --- | --- | --- | --- | --- | --- | --- | --- | --- | --- |
| COc1cc2c(Oc3ccc(NC(=O)c4nn(-c5ccc(F)cc5Br)c5ccccc5c4=O)cc3F)ccnc2cc1OCCCN1CCCC1 | 1720 | 3650 | 2910 | 1030 | – | – | – | – | – |
| COc1cc2c(Oc3ccc(NC(=O)c4nn(-c5ccccc5)c5ccccc5c4=O)cc3F)ccnc2cc1OCCCN1CCOCC1 | 960 | 690 | 1170 | 570 | 1130 | 1460 | – | – | – |
| COc1cc2c(Oc3ccc(NC(=O)c4nn(-c5ccccc5Cl)c5ccccc5c4=O)cc3F)ccnc2cc1OCCCN1CCOCC1 | 10 | 10 | 240 | 30 | 920 | 1690 | – | – | – |
| COc1cc2c(Oc3ccc(NC(=O)c4nn(-c5ccccc5C(F)(F)F)c5ccccc5c4=O)cc3F)ccnc2cc1OCCCN1CCOCC1 | 20 | 80 | 510 | 60 | 840 | 1480 | – | – | – |
| COc1cc2c(Oc3ccc(NC(=O)c4nn(-c5ccccc5OC(F)(F)F)c5ccccc5c4=O)cc3F)ccnc2cc1OCCCN1CCOCC1 | 760 | 620 | 1120 | 480 | – | 1040 | – | – | – |
| COc1cc2c(Oc3ccc(NC(=O)c4nn(-c5ccc(C)cc5)c5ccccc5c4=O)cc3F)ccnc2cc1OCCCN1CCOCC1 | 680 | 2100 | 3200 | 1100 | – | 1970 | – | – | – |
| COc1cc2c(Oc3ccc(NC(=O)c4nn(-c5cc(C)ccc5C)c5ccccc5c4=O)cc3F)ccnc2cc1OCCCN1CCOCC1 | 30 | 590 | 1150 | 750 | – | 1360 | – | – | – |
| COc1cc2c(Oc3ccc(NC(=O)c4nn(-c5ccccc5F)c5cc(F)ccc5c4=O)cc3F)ccnc2cc1OCCCN1CCCCC1 | 2790 | 3280 | 5070 | 3270 | – | – | – | – | – |
| COc1cc2c(Oc3ccc(NC(=O)c4nn(-c5ccccc5Cl)c5cc(F)ccc5c4=O)cc3F)ccnc2cc1OCCCN1CCCCC1 | 1620 | 1510 | 2470 | 1820 | – | – | – | – | – |
| COc1cc2c(Oc3ccc(NC(=O)c4nn(-c5ccccc5F)c5cc(F)ccc5c4=O)cc3F)ccnc2cc1OCCCN1CCOCC1 | 1540 | 2250 | 2950 | 2040 | – | – | – | – | – |
| COc1cc2c(Oc3ccc(NC(=O)c4nn(-c5ccccc5Cl)c5cc(F)ccc5c4=O)cc3F)ccnc2cc1OCCCN1CCC(C)CC1 | 1560 | 1250 | 1370 | 1050 | – | – | – | – | – |
| COc1cc2c(Oc3ccc(-c4cnc(Nc5ccccc5)n(C)c4=O)cc3F)ccnc2cc1OCCCN1CCOCC1 | – | – | – | – | – | – | 4.9 | – | – |
| COc1cc2c(Oc3ccc(NC(=O)c4nn(-c5ccc(Cl)cc5Cl)c5ccccc5c4=O)cc3F)ccnc2cc1OCCCN1CCCCC1 | 590 | 1030 | 990 | 470 | – | – | – | – | – |
| COc1cc2c(Oc3ccc(NC(=O)c4nn(-c5c(Cl)cccc5Cl)c5ccccc5c4=O)cc3F)ccnc2cc1OCCCN1CCCCC1 | 390 | 770 | 1150 | 410 | – | 1360 | – | – | – |
| COc1cc2c(Oc3ccc(NC(=O)c4nn(-c5ccc(C)cc5C)c5ccccc5c4=O)cc3F)ccnc2cc1OCCCN1CCCCC1 | 1850 | 1570 | 3560 | 1280 | – | – | – | – | – |
| COc1cc2c(Oc3ccc(NC(=O)c4nn(-c5ccccc5F)c5ccccc5c4=O)cc3F)ccnc2cc1OCCCN1CCC(C)CC1 | 580 | 290 | 780 | 330 | 950 | 1210 | – | – | – |
| COc1cc2c(Oc3ccc(NC(=O)c4nn(-c5ccccc5Br)c5ccccc5c4=O)cc3F)ccnc2cc1OCCCN1CCC(C)CC1 | 280 | 830 | 1340 | 350 | – | 2160 | – | – | – |
| COc1cc2c(Oc3ccc(NC(=O)c4nn(-c5cccc(C(F)(F)F)c5)c5ccccc5c4=O)cc3F)ccnc2cc1OCCCN1CCC(C)CC1 | 160 | 550 | 1020 | 210 | – | 730 | – | – | – |

| Compound | IC50 (MKN-45) [nM] | IC50 [1] [nM] | IC50 (HT-29) [nM] | IC50 (A549) [nM] | IC50 (SMMC-7721) [nM] | IC50 [2] [nM] | IC50 [3] [nM] | IC50 [4] [nM] | IC50 [5] [nM] |
| --- | --- | --- | --- | --- | --- | --- | --- | --- | --- |
| COc1cc2c(Oc3ccc(NC(=O)c4nn(-c5ccc(F)cc5)c5ccccc5c4=O)cc3F)ccnc2cc1OCCCN1CCC(C)CC1 | 170 | 890 | 460 | 150 | 930 | 1120 | – | – | – |
| COc1cc2c(Oc3ccc(NC(=O)c4nn(-c5ccc(C)cc5)c5ccccc5c4=O)cc3F)ccnc2cc1OCCCN1CCC(C)CC1 | 1220 | 1990 | 2850 | 1050 | – | – | – | – | – |
| COc1cc2c(Oc3ccc(NC(=O)c4nn(-c5c(Cl)cccc5Cl)c5ccccc5c4=O)cc3F)ccnc2cc1OCCCN1CCC(C)CC1 | 360 | 650 | 920 | 400 | 820 | 1040 | – | – | – |
| COc1cc2c(Oc3ccc(NC(=O)c4nn(-c5ccc(Cl)c(C(F)(F)F)c5)c5ccccc5c4=O)cc3F)ccnc2cc1OCCCN1CCC(C)CC1 | 140 | 110 | 490 | 240 | 370 | 540 | – | – | – |
| COc1cc2c(Oc3ccc(NC(=O)c4nn(-c5cccc(C(F)(F)F)c5)c5ccccc5c4=O)cc3F)ccnc2cc1OCCCN1CCCC1 | 190 | 1040 | 780 | 300 | 630 | 850 | – | – | – |
| COc1cc2c(Oc3ccc(NC(=O)c4nn(-c5ccc(F)c(F)c5)c5ccccc5c4=O)cc3F)ccnc2cc1OCCCN1CCCC1 | 350 | 640 | 1120 | 260 | 590 | 1060 | – | – | – |
| COc1cc2c(Oc3ccc(NC(=O)c4nn(-c5c(Cl)cccc5Cl)c5ccccc5c4=O)cc3F)ccnc2cc1OCCCN1CCCC1 | 350 | 370 | 1050 | 350 | 840 | 1250 | – | – | – |
| COc1cc2c(Oc3ccc(NC(=O)c4nn(-c5cc(C(F)(F)F)ccc5Cl)c5ccccc5c4=O)cc3F)ccnc2cc1OCCCN1CCCC1 | 170 | 610 | 1120 | 200 | – | 1420 | – | – | – |
| COc1cc2c(Oc3ccc(NC(=O)c4nn(-c5cc(C)ccc5C)c5ccccc5c4=O)cc3F)ccnc2cc1OCCCN1CCCC1 | 420 | 2030 | 3050 | 1150 | – | 2470 | – | – | – |
| COc1cc2c(Oc3ccc(NC(=O)c4nn(-c5ccccc5Cl)c5ccccc5c4=O)cc3F)ccnc2cc1OCCCN1CCCCC1 | 50 | 73 | 260 | 43 | 420 | 490 | – | – | – |
| COc1cc2c(Oc3ccc(NC(=O)c4nn(-c5ccccc5C(F)(F)F)c5ccccc5c4=O)cc3F)ccnc2cc1OCCCN1CCCCC1 | 27 | 81 | 560 | 55 | 1350 | 1160 | – | – | – |
| COc1cc2c(Oc3ccc(NC(=O)c4nn(-c5cccc(F)c5)c5ccccc5c4=O)cc3F)ccnc2cc1OCCCN1CCCCC1 | 140 | 910 | 1880 | 110 | 2020 | 2460 | – | – | – |
| COc1cc2c(Oc3ccc(NC(=O)c4nn(-c5cccc(C(F)(F)F)c5)c5ccccc5c4=O)cc3F)ccnc2cc1OCCCN1CCCCC1 | 270 | 1030 | 560 | 310 | 330 | 1620 | – | – | – |
| COc1cc2c(Oc3ccc(NC(=O)c4nn(-c5ccc(Cl)cc5)c5ccccc5c4=O)cc3F)ccnc2cc1OCCCN1CCCCC1 | 230 | 640 | 2120 | 200 | 330 | 1620 | – | – | – |
| COc1cc2c(Oc3ccc(NC(=O)c4nn(-c5ccc(Br)cc5)c5ccccc5c4=O)cc3F)ccnc2cc1OCCCN1CCCCC1 | 450 | 400 | 1140 | 530 | 840 | 1600 | – | – | – |
| COc1cc2c(Oc3ccc(-c4cnc(Cc5ccccc5)n(C)c4=O)cc3F)ccnc2cc1OCCCN1CCOCC1 | – | – | – | – | – | – | – | 8.9 | – |
| COc1cc2c(Oc3ccc(NC(=O)N4CCN(c5ccccc5)C4=O)cc3F)ccnc2cc1OCCCN1CCOCC1 | – | – | – | – | – | – | – | – | 30 |
